Laboratory results published in ChEMBL document CHEMBL5724801, “EUbOPEN Chemogenomics Library - Multiplex” (2024).
Where “and” joins values, the source holds several entries; their conditions need not be identical. Identical values can stand only once.

System: Fibroblast
Assay: Multiplex assay against human fibroblast
Type: toxicity, cell-based
In short: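 Hoechst33342, BioTracker Green Microtubule Cytoskeleton Dye, MitoTracker Red and Annexin V Alexa Fluor 680 were added to live cells at seeding, and imaging on a CQ1 microscope at 37°C and 5% CO2 followed compound addition. Gating by CellPathfinder machine learning separated cells into Hoechst high-intensity objects or normal cells, then normal cells into healthy, pyknosed or fragmented nuclei, then pyknosed cells into mitotic or apoptotic. Per cents of healthy-nucleus cells are reported for the tubulin, mitochondrial-mass and membrane-permeability phenotypes.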

[1] = 12 h, 1 µM, compound concentration 1 uM
[2] = 12 h, 10 µM, compound concentration 10 uM
[3] = 24 h, 1 µM, compound concentration 1 uM
[4] = 24 h, 10 µM, compound concentration 10 uM
[5] = 48 h, 1 µM, compound concentration 1 uM
[6] = 48 h, 10 µM, compound concentration 10 uM

SMILES: C[C@H]1[C@H]2CC[C@H]3[C@@H]4CC=C5C[C@@H](N(C)C)CC[C@]5(C)[C@H]4CC[C@]23CN1C [CONESSINE]
- Population Apoptotic (%) [1]: 45% and 29%
- Population Fragmented Nuclei (%) [1]: 15% and 33%
- Population Healthy Nuclei (%) [1]: 73% and 41%
- Population Hoechst High Intensity Objects (%) [1]: 1% and 2%
- Population Membrane Permeable-Phenotype (%) [1]: 0% and 7%
- Population Mitochondria Different-Phenotype (%) [1]: 8% and 2%
- Population Mitotic Cells (%) [1]: 55% and 70%
- Population Normal (%) [1]: 98% and 97%
- Population Pyknosed Nuclei (%) [1]: 11% and 24%
- Population Tubulin-Different-Phenotype (%) [1]: 19% and 46%
- Total Cell Count [1]: 174 and 101
- Population Apoptotic (%) [2]: 37% and 43%
- Population Fragmented Nuclei (%) [2]: 26%
- Population Healthy Nuclei (%) [2]: 60% and 45%
- Population Hoechst High Intensity Objects (%) [2]: 3%
- Population Membrane Permeable-Phenotype (%) [2]: 5% and 8%
- Population Mitochondria Different-Phenotype (%) [2]: 10% and 4%
- Population Mitotic Cells (%) [2]: 62% and 56%
- Population Normal (%) [2]: 96%
- Population Pyknosed Nuclei (%) [2]: 13% and 28%
- Population Tubulin-Different-Phenotype (%) [2]: 32% and 58%
- Total Cell Count [2]: 189 and 110
- Population Apoptotic (%) [3]: 43% and 40%
- Population Fragmented Nuclei (%) [3]: 13% and 27%
- Population Healthy Nuclei (%) [3]: 73% and 48%
- Population Hoechst High Intensity Objects (%) [3]: 2% and 4%
- Population Mitochondria Different-Phenotype (%) [3]: 4% and 6%
- Population Mitotic Cells (%) [3]: 56% and 59%
- Population Normal (%) [3]: 97% and 95%
- Population Pyknosed Nuclei (%) [3]: 13% and 24%
- Population Tubulin-Different-Phenotype (%) [3]: 22% and 61%
- Total Cell Count [3]: 175 and 95
- Population Apoptotic (%) [4]: 64% and 36%
- Population Fragmented Nuclei (%) [4]: 28%
- Population Healthy Nuclei (%) [4]: 61% and 39%
- Population Hoechst High Intensity Objects (%) [4]: 3% and 2%
- Population Membrane Permeable-Phenotype (%) [4]: 1% and 7%
- Population Mitochondria Different-Phenotype (%) [4]: 7%
- Population Mitotic Cells (%) [4]: 35% and 63%
- Population Normal (%) [4]: 96% and 97%
- Population Tubulin-Different-Phenotype (%) [4]: 27% and 60%
- Total Cell Count [4]: 190 and 106
- Population Apoptotic (%) [5]: 50% and 47%
- Population Fragmented Nuclei (%) [5]: 17% and 37%
- Population Healthy Nuclei (%) [5]: 73% and 45%
- Population Hoechst High Intensity Objects (%) [5]: 5% and 0%
- Population Membrane Permeable-Phenotype (%) [5]: 0% and 17%
- Population Mitochondria Different-Phenotype (%) [5]: 3% and 8%
- Population Mitotic Cells (%) [5]: 50% and 52%
- Population Normal (%) [5]: 94% and 99%
- Population Pyknosed Nuclei (%) [5]: 9% and 16%
- Population Tubulin-Different-Phenotype (%) [5]: 27% and 63%
- Total Cell Count [5]: 178 and 104
- Population Apoptotic (%) [6]: 66% and 27%
- Population Fragmented Nuclei (%) [6]: 26% and 29%
- Population Healthy Nuclei (%) [6]: 62% and 48%
- Population Hoechst High Intensity Objects (%) [6]: 6% and 2%
- Population Membrane Permeable-Phenotype (%) [6]: 0% and 8%
- Population Mitochondria Different-Phenotype (%) [6]: 4% and 6%
- Population Mitotic Cells (%) [6]: 33% and 72%
- Population Normal (%) [6]: 93% and 97%
- Population Pyknosed Nuclei (%) [6]: 10% and 22%
- Population Tubulin-Different-Phenotype (%) [6]: 25% and 62%
- Total Cell Count [6]: 190 and 102

SMILES: CCn1cnc2c(-c3ccc(F)c(-c4ccc(S(=O)(=O)CC)cc4OC)c3)cnnc21 [DARIGABAT]
- Population Apoptotic (%) [1]: 6.38% and 17.39%
- Population Fragmented Nuclei (%) [1]: 14.08% and 9%
- Population Healthy Nuclei (%) [1]: 52.82% and 80.09%
- Population Hoechst High Intensity Objects (%) [1]: 0%
- Population Membrane Permeable-Phenotype (%) [1]: 4% and 1.78%
- Population Mitochondria Different-Phenotype (%) [1]: 14.67% and 11.24%
- Population Mitotic Cells (%) [1]: 93.62% and 82.61%
- Population Normal (%) [1]: 100%
- Population Tubulin-Different-Phenotype (%) [1]: 21.33% and 23.08%
- Total Cell Count [1]: 142 and 211
- Population Apoptotic (%) [2]: 12.5% and 19.64%
- Population Healthy Nuclei (%) [2]: 48.7% and 72.25%
- Population Hoechst High Intensity Objects (%) [2]: 0%
- Population Membrane Permeable-Phenotype (%) [2]: 13.33% and 8.61%
- Population Mitochondria Different-Phenotype (%) [2]: 14.67% and 16.56%
- Population Mitotic Cells (%) [2]: 87.5% and 80.36%
- Population Normal (%) [2]: 100%
- Population Tubulin-Different-Phenotype (%) [2]: 54.67% and 72.85%
- Total Cell Count [2]: 154 and 209
- Population Apoptotic (%) [3]: 11.11% and 23.08%
- Population Fragmented Nuclei (%) [3]: 13.37% and 6.44%
- Population Healthy Nuclei (%) [3]: 60.47% and 87.13%
- Population Hoechst High Intensity Objects (%) [3]: 0%
- Population Membrane Permeable-Phenotype (%) [3]: 0.96% and 3.41%
- Population Mitochondria Different-Phenotype (%) [3]: 9.62% and 6.82%
- Population Mitotic Cells (%) [3]: 88.89% and 76.92%
- Population Normal (%) [3]: 100%
- Population Tubulin-Different-Phenotype (%) [3]: 19.23% and 19.89%
- Total Cell Count [3]: 172 and 202
- Population Apoptotic (%) [4]: 23.08% and 22.22%
- Population Healthy Nuclei (%) [4]: 57.56% and 78.38%
- Population Hoechst High Intensity Objects (%) [4]: 0%
- Population Membrane Permeable-Phenotype (%) [4]: 11.11% and 3.45%
- Population Mitochondria Different-Phenotype (%) [4]: 14.14% and 19.54%
- Population Mitotic Cells (%) [4]: 76.92% and 77.78%
- Population Normal (%) [4]: 100%
- Population Tubulin-Different-Phenotype (%) [4]: 52.53% and 70.69%
- Total Cell Count [4]: 172 and 222
- Population Apoptotic (%) [5]: 28.57% and 56.25%
- Population Fragmented Nuclei (%) [5]: 13.07% and 8%
- Population Healthy Nuclei (%) [5]: 82.95% and 84%
- Population Hoechst High Intensity Objects (%) [5]: 0%
- Population Membrane Permeable-Phenotype (%) [5]: 1.37% and 1.79%
- Population Mitochondria Different-Phenotype (%) [5]: 19.18% and 6.55%
- Population Mitotic Cells (%) [5]: 71.43% and 43.75%
- Population Normal (%) [5]: 100%
- Total Cell Count [5]: 176 and 200
- Population Apoptotic (%) [6]: 34.62% and 60%
- Population Healthy Nuclei (%) [6]: 68.28% and 85.52%
- Population Hoechst High Intensity Objects (%) [6]: 0%
- Population Membrane Permeable-Phenotype (%) [6]: 4.72% and 11.64%
- Population Mitochondria Different-Phenotype (%) [6]: 15.75% and 8.99%
- Population Mitotic Cells (%) [6]: 65.38% and 40%
- Population Normal (%) [6]: 100%
- Population Tubulin-Different-Phenotype (%) [6]: 34.65% and 64.55%
- Total Cell Count [6]: 186 and 221

SMILES: COc1ccc(Cl)cc1[C@]1(F)C(=O)Nc2cc(C(F)(F)F)ccc21 [FLINDOKALNER]
- Population Apoptotic (%) [1]: 10.87% and 19.35%
- Population Fragmented Nuclei (%) [1]: 9.6% and 5.91%
- Population Healthy Nuclei (%) [1]: 64.41% and 80%
- Population Hoechst High Intensity Objects (%) [1]: 0%
- Population Membrane Permeable-Phenotype (%) [1]: 2.63% and 1.7%
- Population Mitochondria Different-Phenotype (%) [1]: 7.02% and 9.09%
- Population Mitotic Cells (%) [1]: 89.13% and 80.65%
- Population Normal (%) [1]: 100%
- Population Pyknosed Nuclei (%) [1]: 25.99% and 14.09%
- Population Tubulin-Different-Phenotype (%) [1]: 10.53% and 15.34%
- Total Cell Count [1]: 177 and 220
- Population Apoptotic (%) [2]: 10.2% and 11.76%
- Population Fragmented Nuclei (%) [2]: 14.63% and 8.91%
- Population Healthy Nuclei (%) [2]: 55.49% and 74.26%
- Population Hoechst High Intensity Objects (%) [2]: 0%
- Population Membrane Permeable-Phenotype (%) [2]: 5.49% and 4.67%
- Population Mitochondria Different-Phenotype (%) [2]: 15.38% and 11.33%
- Population Mitotic Cells (%) [2]: 89.8% and 88.24%
- Population Normal (%) [2]: 100%
- Population Pyknosed Nuclei (%) [2]: 29.88% and 16.83%
- Population Tubulin-Different-Phenotype (%) [2]: 15.38% and 34.67%
- Total Cell Count [2]: 164 and 202
- Population Apoptotic (%) [3]: 14.63% and 27.27%
- Population Fragmented Nuclei (%) [3]: 10.29% and 4.91%
- Population Healthy Nuclei (%) [3]: 69.61% and 85.27%
- Population Hoechst High Intensity Objects (%) [3]: 0%
- Population Membrane Permeable-Phenotype (%) [3]: 3.52% and 2.09%
- Population Mitochondria Different-Phenotype (%) [3]: 5.63% and 5.76%
- Population Mitotic Cells (%) [3]: 85.37% and 72.73%
- Population Normal (%) [3]: 100%
- Population Pyknosed Nuclei (%) [3]: 20.1% and 9.82%
- Population Tubulin-Different-Phenotype (%) [3]: 19.72% and 10.99%
- Total Cell Count [3]: 204 and 224
- Population Apoptotic (%) [4]: 4.65% and 14.29%
- Population Fragmented Nuclei (%) [4]: 9.94% and 5.1%
- Population Healthy Nuclei (%) [4]: 64.91% and 84.18%
- Population Hoechst High Intensity Objects (%) [4]: 0%
- Population Membrane Permeable-Phenotype (%) [4]: 3.6% and 3.03%
- Population Mitochondria Different-Phenotype (%) [4]: 12.61% and 10.3%
- Population Mitotic Cells (%) [4]: 95.35% and 85.71%
- Population Normal (%) [4]: 100%
- Population Pyknosed Nuclei (%) [4]: 25.15% and 10.71%
- Population Tubulin-Different-Phenotype (%) [4]: 27.93% and 29.09%
- Total Cell Count [4]: 171 and 196
- Population Apoptotic (%) [5]: 33.33% and 18.18%
- Population Fragmented Nuclei (%) [5]: 9.22% and 7.42%
- Population Healthy Nuclei (%) [5]: 83.87% and 87.77%
- Population Hoechst High Intensity Objects (%) [5]: 0%
- Population Membrane Permeable-Phenotype (%) [5]: 2.2% and 1%
- Population Mitotic Cells (%) [5]: 66.67% and 81.82%
- Population Normal (%) [5]: 100%
- Population Pyknosed Nuclei (%) [5]: 6.91% and 4.8%
- Population Tubulin-Different-Phenotype (%) [5]: 12.09% and 14.43%
- Total Cell Count [5]: 217 and 229
- Population Apoptotic (%) [6]: 22.22% and 18.18%
- Population Healthy Nuclei (%) [6]: 74.18% and 91.26%
- Population Hoechst High Intensity Objects (%) [6]: 0%
- Population Membrane Permeable-Phenotype (%) [6]: 2.96% and 5.32%
- Population Mitochondria Different-Phenotype (%) [6]: 14.81% and 5.32%
- Population Mitotic Cells (%) [6]: 77.78% and 81.82%
- Population Normal (%) [6]: 100%
- Population Pyknosed Nuclei (%) [6]: 9.89% and 5.34%
- Population Tubulin-Different-Phenotype (%) [6]: 14.81% and 30.32%
- Total Cell Count [6]: 182 and 206
